The test system of data set [1] is RAW264.7. The experiment in a line: Cytotoxicity against mouse RAW264.7 cells assessed as cell viability at 5 to 20 uM after 24 hrs by MTT assay. It counts as cell-based. Conditions: raw264.7, 24 h. The essentials: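 Cells grown in DMEM with 10% heat-inactivated FBS. Exposure to compound or 0.1% DMSO vehicle for 24 h. MTT added 1 h at 37 °C, formazan dissolved in DMSO and read at 570 nm.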

Data set [2] has as its system RAW264.7. The experiment in a line: Antiosteoclast activity in mouse RAW264.7 cells assessed as reduction of RANKL-induced osteoclasts differentiation by measuring TRAP positive multinucleated cells after 5 days. It counts as functional, cell-based. The essentials:
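Cells seeded 24 h, then 5 days in α-MEM with 10% FBS, RANKL 50 ng/mL and test compound. Cells fixed in 10% formalin 10 min and TRAP-stained. Multinucleated TRAP+ cells with three or more nuclei counted by light microscopy; mean ± SD, n = 5.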

For data set [3], the system named is RAW264.7. Briefly: Inhibition of RANKL-stimulated JNK phosphorylation in mouse RAW264.7 cells at 20 uM by Western blotting analysis. It counts as cell-based. The essentials: (§1)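 Compound added 2 h before RANKL, followed by 15 min further incubation. Total cell lysates blotted on 12% SDS-PAGE for total and phosphorylated MAPKs, with milk block, primary overnight at 4 °C, HRP secondary, chemiluminescence and densitometry. At least three independent experiments.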

Data set [4] relates to RAW264.7. Briefly: Inhibition of RANKL-stimulated ERK phosphorylation in mouse RAW264.7 cells at 20 uM by Western blotting analysis. The class given is cell-based. The essentials:
as §1
(Immunoblotting shows a protein as a band on a membrane.)

Data set [5] concerns the target MAP kinase p38 (Mus musculus) (UniProt P47811+O08911+Q9WUI1+Q9Z1B7). Briefly: Inhibition of RANKL-stimulated p38 MAPK phosphorylation in mouse RAW264.7 cells at 20 uM by Western blotting analysis. The class given is cell-based. The method in brief:
as §1

The test system of data set [6] is RAW264.7. Briefly: Induction of nuclear accumulation of Nrf2 in RANKL-induced mouse RAW264.7 cells up to 20 uM after 3 hrs by Western blot analysis. The class given is functional, cell-based. The method in brief:
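Nuclear protein extracted with hypotonic then hypertonic (420 mM NaCl) buffers after 3 h RANKL 50 ng/mL with compound. Samples run on 12% SDS-PAGE and immunoblotted; at least three independent experiments.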

The test system of data set [7] is RAW264.7. The experiment in a line: Antiosteoclast activity in mouse RAW264.7 cells assessed as reduction of RANKL-induced osteoclasts differentiation by measuring TRAP positive multinucleated cells after 5 days in presence of tin protoporphyrin 9 (SnPP). The class given is functional, cell-based. The method in brief:
(§2)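 RANKL 50 ng/mL for 5 days in α-MEM with 10% FBS after 24 h seeding; SnPP 10 μM with test compound. TRAP+ multinucleated cells (≥3 nuclei) counted after formalin fixation and staining. TRAP activity: fixed cells in 50 mM citrate pH 4.6, 10 mM tartrate, 5 mM pNPP for 1 h, stopped with 0.1 N NaOH, A410, as % of RANKL-alone.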

The subject of data set [8] is RAW264.7. The experiment in a line: Antiosteoclast activity in mouse RAW264.7 cells assessed as reduction of RANKL-induced osteoclasts differentiation by measuring TRAP activity after 5 days in presence of tin protoporphyrin 9 (SnPP). The class given is functional, cell-based. The essentials:
as §2

Data set [9] concerns RAW264.7. Briefly: Inhibition of NFATc1 expression in RANKL-induced mouse RAW264.7 cells at 20 uM after 24 hrs by immunofluorescence staining. The class given is functional, cell-based. The essentials: (§3)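 Compound 20 μM, alone or with SnPP 10 μM, plus RANKL 50 ng/mL for 24 h. Nuclear NFATc1 by western blot of nuclear extracts, and by immunofluorescence: methanol-fixed cells, 4% BSA block, anti-NFATc1 1:100 overnight at 4 °C, FITC secondary, DAPI counterstain. n = 5.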

The test system of data set [10] is RAW264.7. The experiment in a line: Inhibition of NFATc1 expression in RANKL-induced mouse RAW264.7 cells at 20 uM after 24 hrs by immunofluorescence staining in presence of tin protoporphyrin 9 (SnPP). It counts as functional, cell-based. The method in brief:
as §3

Data set [11] relates to RAW264.7. Briefly: Inhibition of MMP9 activity in RANKL-induced mouse RAW264.7 cells at 20 uM after 5 days by gelatin zymography.
The subject of data set [12] is RAW264.7. The experiment in a line: Induction of HO-1 protein expression in RANKL-induced mouse RAW264.7 cells up to 20 uM after 48 hrs by Western blot analysis.
Data set [13] concerns RAW264.7. Briefly: Inhibition of RANKL-induced H2O2 production in mouse RAW264.7 cells pretreated for 2 hrs before RANKL stimulation for 10 mins.
The test system of data set [14] is RAW264.7. The experiment in a line: Inhibition of RANKL-induced superoxide anion production in mouse RAW264.7 cells pretreated for 2 hrs before RANKL stimulation for 10 mins.
In data set [15] the test system is RAW264.7. Briefly: Inhibition of MMP9 activity in RANKL-induced mouse RAW264.7 cells at 20 uM after 5 days by gelatin zymography in presence of tin protoporphyrin 9 (SnPP).

The structures appear in SMILES notation. The source made the active and inactive calls. The rule behind the calls is not given here.

On to `C=CCc1ccc(O)c(-c2cc(CC=C)ccc2O)c1` [MAGNOLOL], for which the Activity entry in the data set with RAW264.7 [1] is “Non-toxic”; in the data set with RAW264.7 [2], “Dose-dependent effect”. Moreover, the inhibition entry (with RAW264.7 [3]; with RAW264.7 [4]; in data set [5]; in the data set on RAW264.7 [9]; in the data set with RAW264.7 [11]) was “Active” each time. Also, the outcome in the data set on RAW264.7 [6] and in the data set with RAW264.7 [12] was Active. Moreover, the outcome in the data set with RAW264.7 [7] and in the data set on RAW264.7 [8] was inactive. For the same molecule, the inhibition entry in the data set with RAW264.7 [10] and in the data set on RAW264.7 [15] was “inactive” in each case. In addition, the inhibition result in the data set with RAW264.7 [13] and in the data set with RAW264.7 [14] was “Dose-dependent effect” each time.

(Values after ChEMBL document CHEMBL3393011, “Magnolol Inhibits RANKL-induced osteoclast differentiation of raw 264.7 macrophages through heme oxygenase-1-dependent inhibition of NFATc1 expression” (J Nat Prod, 2015).)
